Compound activity from PubChem.
CHO parental Ca – ATP-evoked calcium signal inhibitors, parental CHO, primary screen, counter-screen for OX1R antagonist project, cell-based, fluorescence, Fluo-8 calcium dye | parental CHO-K1, ATP-induced calcium, Fluo-8 fluorescence | inhibition, % at 5.6 µM | hit rate 0.63% among 330,000 | AID 463079, 2010;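 active means inhibition above that plate's mean sample inhibition plus 3 SD, cut at about 26% in these data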
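Material: parental CHO cells / Compound: single nominal dose of 5.6 µM per compound / Signal: Fluo-8 fluorescence / Replicates: singlicate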
GPR7 antag – GPR7 receptor antagonists, primary screen, cell-based, fluorescence, single concentration; Neuropeptides B/W receptor type 1 (Homo sapiens), P48145; GPR7-expressing cells, fluorescence antagonist assay; inhibition, % at 4.4 µM; hit rate 1.1% among 290,000; in the data active means inhibition above about 16%, passing the limit was not always enough;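 further: cells stimulated with the agonist NPW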
OX1R antag-1 – OX1R (HCRTR1) antagonists, primary screen, fluorescence, CHO/OX1R cells, Fluo-8 calcium, orexin A; inhibition, % at 5 µM; Orexin/Hypocretin receptor type 1 (Homo sapiens), O43613; AID 434989, 2010; hit rate 0.43% among 330,000; Fluo-8 calcium fluorescence;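 active means inhibition above its plate's threshold, mean inhibition of all tested compounds on the plate plus 3 SD, cut at about 37% in these data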
Target sequence (O43613 whole entry, looked up): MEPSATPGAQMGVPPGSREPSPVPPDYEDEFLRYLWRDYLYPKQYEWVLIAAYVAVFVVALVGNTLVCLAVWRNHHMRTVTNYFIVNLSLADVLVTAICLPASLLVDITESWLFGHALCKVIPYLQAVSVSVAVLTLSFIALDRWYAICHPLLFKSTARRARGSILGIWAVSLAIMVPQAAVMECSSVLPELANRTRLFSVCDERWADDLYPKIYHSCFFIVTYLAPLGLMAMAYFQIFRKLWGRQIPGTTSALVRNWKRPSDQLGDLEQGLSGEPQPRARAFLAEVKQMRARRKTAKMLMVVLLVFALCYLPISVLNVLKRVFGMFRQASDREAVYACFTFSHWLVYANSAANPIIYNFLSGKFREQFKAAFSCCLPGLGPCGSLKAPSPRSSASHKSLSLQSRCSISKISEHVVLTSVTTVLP
GalR3 antagonist – GalR3 antagonists in HEK293 cells, primary screen, cell-based, fluorescence readout; HEK293 GalR3-CNG cAMP membrane potential fluorescence; galR3 body fused to GalR1 C-terminus; hit rate 0.44% among 360,000; Galanin receptor type 3 (Homo sapiens), O60755; AID 651719, 2012; inhibition, % at 3 µM;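 active means inhibition above the screen-wide average plus 3 SD, cut at about 13% in these data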;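 further: forskolin and galanin both at EC90 stimulate the cells; cAMP rise reported by CNG channel membrane potential dye signal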
OX1R antag-2 – antagonists of human orexin 1 receptor (OX1R); Orexin/Hypocretin receptor type 1 (Homo sapiens), O43613; OX1R-expressing cells, FRET antagonist read-out; inhibition, % at 6.6 µM; hit rate 1.8% among 330,000; in the data active means inhibition mostly above about 38%, no sharp cut-off; inactive means mostly below about 40%
Hits are given with their value; 0 = inactive; - = no result shown; ! = a repeat was not active. In the library only some 3.1% were active in any assay of this set; here they are far more common.

SMILES	CHO parental Ca	GPR7 antag	OX1R antag-1	GalR3 antagonist	OX1R antag-2
CCc1cc2cc(C)ccc2nc1SCC(=O)NNC(=O)c1ccco1	0	0	0	0	48
CSc1nc2ccc(NC(=O)NC(=O)c3c(F)cccc3F)cc2s1	0	18.9	0	0	0
Cc1onc(-c2ccccc2Cl)c1C(=O)NCCn1c(C)cc2ccccc21	0	0	0	-	45.6
O=C(COc1ccc(Nc2ccccc2)cc1)Nc1ccncc1	36.8	-	0	0	0
CCN(CC)S(=O)(=O)c1ccc(Cl)c(NC(=S)NC(=O)C2CCCC2)c1	44	-	67	0	0
O=C(CN(Cc1ccc(F)cc1)C(=O)CCC(=O)Nc1nccs1)NCC1CCCO1 (stereo not given)	0	0	0	0	0
Cc1cc(Cl)ccc1NC(=S)NCc1ccc(F)cc1	42	0	0	0	0
Cc1ccc(S(=O)(=O)N2CCN(C)CC2)c2nsnc12	0	0	0	0	50
COc1ccc(-c2nc3ccccn3c2Cl)cc1	0	0	0	0	43
O=C(c1ccc(Cl)c(S(=O)(=O)N2CCCCC2)c1)N1CCN(Cc2ccccc2)CC1	0	0	0	0	0
O=C(NCCCN1CCN(CCCNC(=O)c2cc([N+](=O)[O-])ccc2Cl)CC1)c1cc([N+](=O)[O-])ccc1Cl	0	0	0	0	72
COc1cccc(C2CC(=O)C3=C(C2)Nc2ccccc2N(C(=O)CCC(=O)O)C3c2ccc(F)cc2)c1 (stereo not given)	99.4	0	0	0	0
Cc1cccc2cc(CN(Cc3cccnc3)C(=S)NCCCN(C)C)c(=O)[nH]c12	0	0	0	0	0
Cc1cc(CN2CCN(c3ncc(Cc4ccccc4)cn3)CC2)cc(C)c1O	-	-	-	0	-
O=C(CN1C(=O)c2ccccc2C1=O)NC1CCS(=O)(=O)C1 (stereo not given)	-	-	-	0	-
CCc1nc2n(n1)C(O)c1cc([N+](=O)[O-])ccc1S2 (stereo not given)	0	0	0	0	46.1
CCCCCCCCN1C(=O)[C@H](CC(=O)N2CCC(c3ccccc3)CC2)C[C@@]2(C(=O)OC)CC(C)(C)CC=C12	-	-	-	0	-
COCCCNC(=O)[C@H]1O[C@@H](n2cnc3c(=O)[nH]c(N)nc32)[C@H](O)[C@@H]1O	-	-	-	0	-
C=CCSc1nnc(NC(=O)C2CC(=O)N(c3ccc4c(c3)OCCO4)C2)s1 (stereo not given)	0	-	0	0	0
O=C(NCCCN1CCOCC1)c1cc(Cl)ccc1OCc1ccccc1	0	0	0	0	0
COC(=O)[C@@]12C[C@@H](CC(=O)NCC34CC5CC(CC(C5)C3)C4)C(=O)N(Cc3ccc4c(c3)OCO4)C1=CCC(C)(C)C2	-	-	-	0	-
CC1(C)Cc2c(sc(NC(=O)c3ccc(C(=O)c4ccccc4)cc3)c2C(N)=O)C(C)(C)N1	29	0	0	0	0
CC1CCN(S(=O)(=O)c2cccc(C(=O)N(Cc3ccccc3)c3ccccn3)c2)CC1	0	19	0	0	0
c1ccc(-c2cc3nccc(-c4ccccn4)n3n2)cc1	0	0	0	0	48.4
CC(C)(C)C(=O)NCC12C=CC(O1)C1C(=O)N(c3ccccc3)C(=O)C12 (stereo not given)	0	0	0	0	0
SMILES	CHO parental Ca	GPR7 antag	OX1R antag-1	GalR3 antagonist	OX1R antag-2
O=C(/C=C/c1cccc([N+](=O)[O-])c1)NCc1cccnc1	0	0	0	0	72
CC(C)CN1C(=O)c2ccc(C(=O)NCc3ccccn3)cc2C1=O	0	0	0	0	0
Cc1ccc(CC(=O)Nc2ncc([N+](=O)[O-])s2)cc1	0	0	0	0	40
O=C(NC1CCCCC1)C1CCCN1S(=O)(=O)c1cccc2nsnc12 (stereo not given)	0	0	0	0	60
CC(=O)c1nn(-c2ccccc2)cc1C(=O)c1ccc(Br)cc1	40	0	0	0	0
Cc1cc(Nc2cccc(F)c2)cc(=O)n1-c1cccc(F)c1	-	-	-	0	-
CCN(CC(=O)NCc1cccs1)C(=O)c1ccc(S(=O)(=O)N(CC)c2ccccc2)cc1	0	-	0	0	0
Cc1cccc(NC(=O)CSCC(=O)N2CCN(c3cccc(C(F)(F)F)c3)CC2)c1	0	-	0	0	30
Cc1ccc(NC(=O)NCCCN2CCOCC2)cc1	0	0	0	0	0
O=C(CCS(=O)(=O)Cc1ccccc1)Nc1ncc([N+](=O)[O-])s1	0	0	0	0	49
Nc1[nH]c(C(=O)c2ccccc2)c(-c2ccccc2Cl)c1C(=O)NCCc1c[nH]c2ccccc12	-	-	-	0	-
CN(C)S(=O)(=O)c1cc(NC(=O)COC(=O)CCSc2ccc(Cl)cc2)ccc1Cl	0	20.8	0	0	0
COCCCN1C(=O)c2ccc(C(=O)NCc3ccco3)cc2C1=O	0	0	0	0	42
CCN(CC)S(=O)(=O)c1cccc(NC(=O)Nc2cccc(C(F)(F)F)c2)c1	59	0	0	0	39
O=C(NCc1ccccc1Cl)c1ccccc1CCc1ccccc1	66	0	0	0	50
N#Cc1ccc2nc(-c3ccc(CN4CCC(c5nc6ccccc6[nH]5)CC4)cc3)c(-c3ccccc3)nc2c1	-	-	-	0	-
Nc1ccc(C(=O)OCCCc2nc3cc4ccccc4cc3[nH]2)cc1	0	0	0	0	41.5
O=C(c1ccc([N+](=O)[O-])o1)N1CCc2ccccc21	0	0	0	0	41.9
O=S(=O)(NCCOCC(F)(F)F)c1ccc2oc3ccccc3c2c1	59.0	0	56.3	0	0
COc1ccc(CNc2nc(NCc3ccc(OC)c(OC)c3)n(C(=O)c3cccs3)n2)cc1OC	0	0	0	0	44.3
CN(Cc1ccccc1)S(=O)(=O)c1ccccc1[N+](=O)[O-]	0	0	0	0	0
CC(=O)N(CCC(c1ccccc1)c1ccco1)Cc1cccs1 (stereo not given)	0	0	0	0	0
CCN(C(=O)COC(=O)c1n[nH]c2ccccc12)c1ccccc1	0	-	0	0	0
Cc1[nH]nc2c1C(c1ccccc1)N(c1ccccc1)C2=O (stereo not given)	-	-	-	0	-
COc1ccc(NC(=S)N=Nc2c(O)[nH]c3ccccc23)cc1	0	0	0	0	0
CCOC(=O)C(=Cc1ccc(-c2ccsc2C(=O)OC)o1)C(=O)OCC	0	0	0	0	0
CN1Cc2c(N3CCOCC3)nc3sc(C(=O)c4ccc(Br)cc4)c(N)c3c2CC1(C)C	34.6	43.5	0	0	0
COc1ccc(Cl)cc1C(=O)NCCN(C)C	0	0	0	0	0
CCn1cc(Cl)c(C(=O)N2N=C(c3ccc4ccccc4c3)CC2c2ccccc2O)n1 (stereo not given)	60	0	0	0	0
